From ChEMBL document CHEMBL3352184, “6-Deoxy-13-hydroxy-8,11-dione-dihydrogranaticin B, an intermediate in granaticin biosynthesis, from Streptomyces sp. CPCC 200532” (J Nat Prod, 2014)
The source made the active and inactive calls. The calls are words filed in the database; no cut-off is given here.

Legend:
A549 = experiment: Cytotoxicity against human A549 cells by MTT assay; format: functional, cell-based
Summary of the method: (§1)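 MTT read-out on cancer cell lines exposed to a series of concentrations per compound (ranges spanning roughly 0.6–372.1 μM); compounds dissolved in DMSO, final DMSO 0.1%.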

[1] = Cytotoxicity against human HCT116 cells by MTT assay; format: functional, cell-based; conditions: HCT-116; summary of the method: as §1
HeLa = experiment: Cytotoxicity against human HeLa cells by MTT assay; format: functional, cell-based; summary of the method: as §1
HepG2 = experiment: Cytotoxicity against human HepG2 cells by MTT assay; format: functional, cell-based; summary of the method: as §1
Bacillus subtilis = experiment: Antibacterial activity against Bacillus subtilis CMCC 63501 after 16 to 18 hrs by filter paper disk assay; format: functional, organism-based

SMILES	IC50 (A549)	IC50 [1]	IC50 (HeLa)	IC50 (HepG2)	Activity (Bacillus subtilis)
C[C@@H]1O[C@H]2CC(=O)O[C@H]2C2=C1C(=O)c1c(O)c3c(c(O)c1C2=O)[C@H]1C[C@@H](O[C@H]2CC[C@H](O)[C@H](C)O2)[C@@]3(O)[C@@H](C)O1 [GRANATICIN B]	1.9 µM	14.8 µM	1.6 µM	5.8 µM	Active
C[C@@H]1O[C@H]2CC(=O)O[C@H]2C2=C1C(=O)c1c(O)c3c(c(O)c1C2=O)[C@H]1C[C@@H](O)[C@]3(O)[C@@H](C)O1	1.3 µM	11 µM	0.7 µM	6.6 µM	
C[C@@H]1O[C@@H](CC(=O)O)Cc2cc3c(c(O)c21)C(=O)C1=C(C3=O)[C@H]2C[C@@H](O[C@H]3CC[C@H](O)[C@H](C)O3)[C@@]1(O)[C@@H](C)O2	37.6 µM	13.1 µM	20.2 µM	18.8 µM	
C[C@@H]1O[C@@H](CC(=O)O)CC2=C1C(=O)c1c(O)c3c(c(O)c1C2=O)[C@H]1C[C@@H](O[C@H]2CC[C@H](O)[C@H](C)O2)[C@@]3(O)[C@@H](C)O1					Active
C[C@@H]1O[C@@H](CC(=O)O)Cc2cc3c(c(O)c21)C(=O)C1=C(C3=O)[C@H]2C[C@@H](O)[C@@]1(O)[C@@H](C)O2	197 µM	179 µM	297 µM	148 µM	
